Measured values: ChEMBL document CHEMBL1275278, “Synthesis and pharmacological evaluation of clubbed isopropylthiazole derived triazolothiadiazoles, triazolothiadiazines and mannich bases as potential antimicrobial and antitubercular agents” (Eur J Med Chem, 2010)
Converted amounts (≈) assume the structure as drawn.

Columns and labels:
Escherichia coli = experiment: Antibacterial activity against Escherichia coli ATCC 10536 after 24 hrs by broth microdilution method; format: functional; details: ATCC 10536, 24 h
Summary of the method: (§1)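 Broth dilution in Mueller-Hinton broth. Tubes inoculated at 10⁵ cfu/mL and incubated 37 °C for 24 h. MIC taken as lowest concentration completely inhibiting growth. Media and media-plus-DMSO growth controls; ciprofloxacin and norfloxacin as reference standards.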

A549 = experiment: Cytotoxicity against human A549 cells assessed as cell viability at 250 uM by MTT assay; format: cell-based; details: a549, 250 µM
Summary of the method: (§2)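 A549 lung adenocarcinoma cells grown with fetal bovine serum. Compounds held as 10 mM DMSO stocks at −20 °C and diluted in culture medium before treatment (50–250 µM). Viability read by MTT assay against untreated cells and DMSO vehicle control. Two experiments, each with triplicate readings.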

Aspergillus niger = experiment: Antifungal activity against Aspergillus niger ATCC 6275 after 24 hrs by broth microdilution method; format: functional; details: ATCC 6275, 24 h
Bacillus subtilis = experiment: Antibacterial activity against Bacillus subtilis ATCC 60511 after 24 hrs by broth microdilution method; format: functional; details: ATCC 60511, 24 h; summary of the method: as §1
Enterococcus faecalis = experiment: Antibacterial activity against Streptococcus faecalis ATCC 14506 after 24 hrs by broth microdilution method; format: functional; details: ATCC 14506, 24 h; summary of the method: as §1
Candida tropicalis = experiment: Antifungal activity against Candida tropicalis ATCC 1369 after 24 hrs by broth microdilution method; format: functional; details: ATCC 1369, 24 h
Staphylococcus aureus = experiment: Antibacterial activity against Staphylococcus aureus ATCC 11632 after 24 hrs by broth microdilution method; format: functional; details: ATCC 11632, 24 h; summary of the method: as §1
Saccharomyces cerevisiae = experiment: Antifungal activity against Saccharomyces cerevisiae ATCC 9763 after 24 hrs by broth microdilution method; format: functional; details: ATCC 9763, 24 h
[1] = system: Mycobacterium tuberculosis; experiment: Antimycobacterial activity against Mycobacterium tuberculosis H37Rv after 21 days by broth dilution assay; format: functional; details: 504 h
Summary of the method: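 Frozen culture in Middlebrook 7H9 broth with 10% albumin-dextrose-catalase and 0.2% glycerol, thawed and diluted in broth to 10⁵ cfu/mL. Compounds dissolved in DMSO, twofold diluted in broth; final DMSO 1.3%. Tubes inoculated, incubated at 37 °C. Growth compared visually against drug-free and drug- and inoculum-free controls and isoniazid. MIC = lowest concentration inhibiting ≥99% of the starting bacterial population.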

Klebsiella pneumoniae = experiment: Antibacterial activity against Klebsiella pneumoniae ATCC 10031 after 24 hrs by broth microdilution method; format: functional; details: ATCC 10031, 24 h; summary of the method: as §1
Pseudomonas aeruginosa = experiment: Antibacterial activity against Pseudomonas aeruginosa ATCC 10145 after 24 hrs by broth microdilution method; format: functional; details: ATCC 10145, 24 h; summary of the method: as §1
[2] = Cytotoxicity against human A549 cells assessed as cell viability at 250 uM by MTT assay relative to control; format: cell-based; details: read-out: Activity; summary of the method: as §2

Compound	MIC (Escherichia coli) [µg/mL]	Activity (A549)	MIC (Aspergillus niger) [µg/mL]	MIC (Bacillus subtilis) [µg/mL]	MIC (Enterococcus faecalis) [µg/mL]	MIC (Candida tropicalis) [µg/mL]	MIC (Staphylococcus aureus) [µg/mL]	MIC (Saccharomyces cerevisiae) [µg/mL]	MIC [1] [µg/mL]	MIC (Klebsiella pneumoniae) [µg/mL]	MIC (Pseudomonas aeruginosa) [µg/mL]	viability at 250 µM [2] [%]
CC(C)c1csc(-c2nnc3n2NC(c2ccc(F)cc2F)S3)n1 (stereo not given)	16 (≈ 43.8 µM)	Toxic	31.2 (≈ 85.5 µM)	4 (≈ 10.9 µM)	4 (≈ 10.9 µM)	125 (≈ 342 µM)	8 (≈ 21.9 µM)	62.5 (≈ 171 µM)	4 (≈ 10.9 µM)	31.2 (≈ 85.5 µM)	16 (≈ 43.8 µM)	–
COc1ccc(C(=O)Nn2c(-c3nc(C(C)C)cs3)n[nH]c2=S)cc1	8 (≈ 21.3 µM)	–	16 (≈ 42.6 µM)	62.5 (≈ 166 µM)	125 (≈ 333 µM)	8 (≈ 21.3 µM)	62.5 (≈ 166 µM)	4 (≈ 10.7 µM)	16 (≈ 42.6 µM)	16 (≈ 42.6 µM)	8 (≈ 21.3 µM)	50
CC(C)c1csc(-c2nn(CN3CCN(C)CC3)c(=S)n2/N=C/c2ccccc2Cl)n1	125 (≈ 263 µM)	–	62.5 (≈ 131 µM)	125 (≈ 263 µM)	31.2 (≈ 65.6 µM)	125 (≈ 263 µM)	16 (≈ 33.6 µM)	125 (≈ 263 µM)	31.2 (≈ 65.6 µM)	16 (≈ 33.6 µM)	31.2 (≈ 65.6 µM)	–
CC(C)c1csc(-c2nn(CN3CCN(C)CC3)c(=S)n2/N=C/c2ccc(N(C)C)cc2)n1	16 (≈ 33 µM)	–	8 (≈ 16.5 µM)	8 (≈ 16.5 µM)	4 (≈ 8.25 µM)	31.2 (≈ 64.5 µM)	31.2 (≈ 64.5 µM)	16 (≈ 33 µM)	4 (≈ 8.25 µM)	4 (≈ 8.25 µM)	31.2 (≈ 64.5 µM)	50
COc1cc(/C=N/n2c(-c3nc(C(C)C)cs3)nn(CN3CCN(C)CC3)c2=S)cc(OC)c1OC	8 (≈ 15 µM)	–	16 (≈ 30.1 µM)	4 (≈ 7.52 µM)	8 (≈ 15 µM)	62.5 (≈ 118 µM)	16 (≈ 30.1 µM)	125 (≈ 235 µM)	8 (≈ 15 µM)	16 (≈ 30.1 µM)	31.2 (≈ 58.8 µM)	50
CC(C)c1csc(-c2nn(CN3CCOCC3)c(=S)n2/N=C/c2ccccc2Cl)n1	62.5 (≈ 135 µM)	–	31.2 (≈ 67.5 µM)	125 (≈ 270 µM)	62.5 (≈ 135 µM)	125 (≈ 270 µM)	31.2 (≈ 67.5 µM)	125 (≈ 270 µM)	31.2 (≈ 67.5 µM)	16 (≈ 34.6 µM)	62.5 (≈ 135 µM)	–
COc1cc(/C=N/n2c(-c3nc(C(C)C)cs3)nn(CN3CCOCC3)c2=S)cc(OC)c1OC	125 (≈ 241 µM)	–	62.5 (≈ 121 µM)	62.5 (≈ 121 µM)	62.5 (≈ 121 µM)	62.5 (≈ 121 µM)	125 (≈ 241 µM)	125 (≈ 241 µM)	31.2 (≈ 60.3 µM)	16 (≈ 30.8 µM)	62.5 (≈ 121 µM)	–
COc1ccc(C2=Nn3c(nnc3-c3nc(C(C)C)cs3)SC2)cc1	16 (≈ 43.1 µM)	–	16 (≈ 43.1 µM)	8 (≈ 21.5 µM)	4 (≈ 10.8 µM)	31.2 (≈ 84.1 µM)	8 (≈ 21.5 µM)	16 (≈ 43.1 µM)	4 (≈ 10.8 µM)	16 (≈ 43.1 µM)	8 (≈ 21.5 µM)	50
